This is a sample that favours compounds with a hit; in the whole collection about 3.5% have one here.
Ecoli rRNA inh – selective bacterial rRNA inhibition in E. coli; E. coli WT GFP vs humanized-ribosome RFP mutants, fluorescence, 24 h; stronger effect = lower value; DMSO median 0, no signal -100; 350,000 tested, 1.6% active; GFP signal change (wild-type ribosome), % (concentration not given with the values); AID 720706;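 active = significant combined selectivity score with lowered wild-type GFP, culture density cut under 30%, mutant RFP and density less affected; inactive = any of these conditions unmet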
DENV2 CPE rescue – protects cells from dengue virus 2 cytopathic effect; DENV2-infected cells, cytopathic effect rescue, plate reader; CPE inhibition, % at 9.99 µM; 350,000 tested, 1.7% active; in the data active = CPE inhibition above about 20%, passing the limit was not always enough; inconclusive = no clear call, values can overlap the other calls; tested in BHK-21 cells;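 note: 0% = median of neutral control wells and 100% = median of positive control wells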
PGC1a acetyl inh – lowers PGC1a acetylation signal in U2OS cells. AlphaScreen anti-acetyl-lysine; with virally co-expressed GCN5 acetyltransferase. AID 651687. inhibition, % at 15.6 µM. 350,000 tested, 0.17% active;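 active = every replicate shows inhibition of at least 40%; inconclusive = mean inhibition at least 40% but some replicate below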;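 note: 0% = neutral control wells and 100% = positive control wells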
FN deposition inh – fibronectin deposition inhibition. AH1F fibroblasts, Alexa488-fibronectin deposition fluorescence, overnight. inhibition, % at 12.6 µM. 350,000 tested, 0.086% active. AID 743247;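 active = mean inhibition across replicates of 30% or more, regardless of how many single replicates reach that level; inconclusive = mean under 30% yet at least half of replicates reach 30%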;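 note: positive control wells lacked labelled fibronectin entirely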
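Schedule: 1 h cell adhesion before compound, then overnight fibronectin incubation; test system: AH1F fibroblast monolayer depositing Alexa488-labelled fibronectin into matrix; quantity: 10000 AH1F cells per well; probe or stimulus: fluorescent fibronectin at 24 nM final; signal: fluorescence, ex 485 nm, em 525 nm; evaluation: percent inhibition as loss of matrix-bound fibronectin fluorescence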
PglD inh – blocks C. jejuni PglD acetyltransferase activity; purified PglD enzyme, DTNB colorimetric CoA detection; inhibition, % at 12.5 µM; 360,000 tested, 0.098% active; AID 602405; in the data active = inhibition above about 16%, passing the limit was not always enough; inconclusive = no clear call, values can overlap the other calls
HIV Env fusion – HIV envelope-mediated fusion inhibition; inhibition, % at 12.3 µM; HeLa-JRFL Env/CEM21 cell fusion, luciferase; 360,000 tested, 1.1% active;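 active = mean replicate inhibition score of at least 50 and every replicate individually at or above 50; inconclusive = only one of the two criteria met; inactive = mean below 50 and not all replicates reaching 50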;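 note: 0% = plate neutral controls and 100% = maraviroc near 300 nM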
PglD confirm – confirmation of Campylobacter jejuni PglD acetyltransferase inhibitors | shares compounds with PglD inh | Purified C. jejuni PglD, DTNB absorbance 412 nm | inhibition, % at 20 µM | 320 tested, under 10 active | AID 743156;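 active = mean inhibition across replicates of at least 20% with every single replicate also at 20% or more; inconclusive = mean inhibition at least 20% but some replicate falls below 20%; inactive = mean inhibition under 20% and not all replicates reach it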;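 note: initial rate of CoA release by acetyl transfer from AcCoA to the UDP-4-amino sugar; 0% = median of neutral control wells and 100% = median of positive control wells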
C2C12 COX5a inh – inhibitors of PGC-1a target COX5a expression in C2C12 myotubes; AID 743461; C2C12 myotubes PGC-1a adenovirus, COX5a qPCR; maximal activity, %; 45 tested, under 10 active; shares compounds with PGC1a acetyl inh;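 active = fitted dose curve reaching 40% activity at or below the highest valid dose tested; inconclusive = flat fit between 30% and 70%, or an unusable fit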
AID743468 – change in PGC-1a target gene PDK4 expression, dose response, C2C12 myotubes, RT-qPCR, cherry-pick. PDK4 expression increase, % at 19.5 µM. PGC-1a adenovirus, PDK4 mRNA qPCR. 45 tested, under 10 active. AID 743468. shares compounds with PGC1a acetyl inh;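 active = fitted curve reaching a 40% PDK4 expression rise at or below the top valid tested dose; inconclusive = no clear call, values can overlap the other calls; inactive = the rest, including shifts the wrong way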
AID977621 – wild-type E. coli growth inhibition versus H69 humanized strain – H69 mutant RFP, wild-type GFP, cherry-pick, dose response; shares compounds with Ecoli rRNA inh; fluorescence, 24 h; AID 977621; 1,900 tested, under 10 active; activity change, negative = inhibition at 50 µM;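 active = Wild-type ribosome reporter drop at least double the humanized mutant ribosome reporter drop, growth loss under a set limit; inconclusive = no clear call, values can overlap the other calls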;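 note: wild-type GFP and H69 mutant RFP strains grown together 50/50 in each well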
AID977628 – E. coli growth inhibition, wild-type GFP versus h24 humanized RFP strain, dose response, h24 mutant RFP vs wild-type GFP, cherry-pick; E. coli WT GFP strain growth, fluorescence, 24 h; 1,900 tested, under 10 active; shares compounds with Ecoli rRNA inh; AID 977628; activity change, negative = inhibition at 50 µM;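 active = compound lowering the normal-ribosome reporter at least twice as much as the humanized-ribosome reporter, growth loss under a set limit; inconclusive = no clear call, values can overlap the other calls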;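 note: wild-type GFP and h24 humanized RFP strains co-cultured 1 to 1 per well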
An asterisk follows results filed as active; ? = inconclusive; · = not tested or not shown; [ ] = another dose, or the depositor's remark.

SMILES	Ecoli rRNA inh	DENV2 CPE rescue	PGC1a acetyl inh	FN deposition inh	PglD inh	HIV Env fusion	others
Clc1ccccc1CN1CCN(c2ccccc2Cl)CC1	-42*	·	·	·	·	·
CC(=O)NC1CC2CCCC(C1)N2 (stereo not drawn)	·	·	-22	-2	27*	17	PglD confirm=-4
CCC(C)C(=O)N[C@@H](c1ccccc1)[C@@H](O)C(=O)O[C@H]1C[C@@]2(O)[C@@H](OC(=O)c3ccccc3)C3[C@](C)(C(=O)[C@H](OC(C)=O)C(=C1C)C2(C)C)[C@@H](O)C[C@H]1OC[C@@]31OC(C)=O (stereo partly drawn)	1	-14	-17	·	-3	·
C=CCN1[C@@H]2CN(CC(F)(F)F)C[C@H]1C2c1ccc(Br)cc1 (stereo partly drawn)	-5	·	·	-5	·	·
O=C(C1CC1)N1C[C@@H]2N[C@H](C1)[C@@H]2c1ccc(-c2ccncc2)cc1	8	?	-15	11	·	·
CCOC(=O)c1cc2cc(OC)ccc2n1C1CCN(Cc2ccccc2)CC1	-18	35*	·	·	·	13
C=C[C@H]1CN2CC[C@H]1C[C@H]2[C@H](O)c1ccnc2ccccc12	5	14	-9	·	1	·
CCOc1ccccc1N=C1SCCCN1C	·	·	97*	-2	2	-21
Cc1ccc(OC(=O)N(C)C[C@H]2OCc3ccccc3-c3c(n(C)c4ccccc34)C(=O)N([C@@H](C)CO)C[C@H]2C)cc1	0	-2	-82	5	·	·
Cc1ccc(-c2cc(-c3ccc(C)cc3)[n+](-c3ccc(C(=O)[O-])cc3)c(-c3ccc(C)cc3)c2)cc1	-21*	0	-8	1	3	10	AID977628=?
Cc1ccccc1N	4	-19	-10	·	0	·
O=C(Nc1cccc(Cl)c1)OC1CN2CCC1CC2 (stereo not drawn)	-39*	-4	-2	3	·	43
O=c1[nH]c2ccccc2n1C1CCN(C(c2cc3ccccc3o2)c2nnnn2Cc2ccccc2)CC1 (stereo not drawn)	10	13	49*	9	3	34	C2C12 COX5a inh=55;AID743468=-7
CC[C@H]1C=C(C(=O)N[C@@]2(C(=O)O)C[C@H]2CC)[C@H]2CCC(=O)[C@H]2C1	·	2	-8	·	·	-4[16.7 µM]
Cc1ccc(NP(=O)(Oc2ccccc2F)Oc2ccccc2F)cc1	·	·	5	·	1	·
C[C@]12CCC(=O)C[C@H]1CC[C@@H]1[C@@H]2CC[C@]2(C)C(=O)CC[C@@H]12	-27*	-3	-15	·	0	·	AID977628=?
CCCN1[C@@H]2Cn3c(ccc(-c4ccc(F)cc4)c3=O)[C@H]1[C@@H](C(=O)OC)[C@@H]2CO	3	-3	-8	·	-1	·
CCCCCCOc1ccc(CN2CCN(C)CC2)cc1	-25*	-5	-4	·	·	·
Cc1cc(OCc2nn[nH]n2)c2c3c(c(=O)oc2c1)CCCC3	·	·	·	-1	·	-53
CC1OC(OC2C(O)CC(OC3C(O)CC(OC4CCC5(C)C(CCC6C5CCC5(C)C(C7=CC(=O)OC7)C(O)CC65O)C4)OC3C)OC2C)CC(O)C1O (stereo not drawn)	·	6	·	-2	·	63*
Fc1ccc(C(OCCN2CCN(CCCc3ccccc3)CC2)c2ccc(F)cc2)cc1	-57	-6	-18	4	-2	71*
COc1ccc2nc(-c3ccc(CN4CCC(n5c(=O)[nH]c6cc(Cl)ccc65)CC4)cc3)c(-c3ccccc3)nc2c1	·	-1	·	0	·	-22
Cc1nc2ccccc2c(=O)n1/N=C/c1cc(Br)cc(Br)c1O	-22*	-8	·	8	·	13
C=CCn1c(O)c(C=NC2CCN(Cc3ccccc3)CC2)c(=O)[nH]c1=O	6	-5	-4	5	20*	-2	PglD confirm=-7
C=CCc1ccc2c(c1)OCO2	6	93*	·	·	·	·
SMILES	Ecoli rRNA inh	DENV2 CPE rescue	PGC1a acetyl inh	FN deposition inh	PglD inh	HIV Env fusion	others
CN1CCN(Cc2ccc3ccccc3c2)CC1	-24	-4	16	-20	2	-5
CCOC(=O)[C@]12Cc3cc(OC)ccc3[C@H]1N(CCC(=O)OC)C(=O)c1cc(OC)ccc12	-52	-10	·	16	·	0
O=C(c1ccc(Cl)cc1)C1CCCN(Cc2cccc3cnccc23)C1 (stereo not drawn)	-25*	2	3	-10	0	34	AID977628=?
COC(=O)[C@@H]1[C@@H](CO)[C@@H]2Cn3c(ccc(-c4ccccc4F)c3=O)[C@H]1N2C(C)=O	6	2	·	·	1	·
O=C(Cc1ccccc1)N1CCCCN2[C@H](CO)[C@H](c3ccc(C#Cc4ccccc4)cc3)[C@@H]2C1	3	0	-22	·	11	·
COC(=O)[C@@H]1[C@@H](CO)[C@@H]2Cn3c(ccc(-c4cccc(C(=O)N(C)C)c4)c3=O)[C@H]1N2CC1CC1	2	-13	·	·	·	·
Cc1nc2ccccc2c(=O)n1-c1ccc(Br)cn1	6	20	2	13	2	-10
CSc1ncc(CN2CCCC(C(=O)c3cccc(Cl)c3)C2)cn1 (stereo not drawn)	-21*	-6	·	-33	4	6	AID977621=-2.3;AID977628=-7.6
C=CCc1cc(OC)c2c(c1)OCO2	0	14	-6	·	-3	·
CCCC(C)C1C(C#N)=C(N)Oc2c1c(=O)oc1ccccc21 (stereo not drawn)	·	·	2	·	24*	·	PglD confirm=-4

High-throughput results: PubChem, Broad Institute
